# Screening data as filed in PubChem BioAssay.
# Rad51 HR inh – Rad51 (human) homologous recombination inhibition; hRad51 DNA strand exchange, fluorescence dequenching; inhibition, % at 10 µM; 200,000 tested, 0.085% active;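 active means inhibition above 40% at the single screening dose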;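 further: 0% = DMSO control wells and 100% = blanks with heterologous ssDNA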
# Target sequence (Q06609 whole entry, looked up): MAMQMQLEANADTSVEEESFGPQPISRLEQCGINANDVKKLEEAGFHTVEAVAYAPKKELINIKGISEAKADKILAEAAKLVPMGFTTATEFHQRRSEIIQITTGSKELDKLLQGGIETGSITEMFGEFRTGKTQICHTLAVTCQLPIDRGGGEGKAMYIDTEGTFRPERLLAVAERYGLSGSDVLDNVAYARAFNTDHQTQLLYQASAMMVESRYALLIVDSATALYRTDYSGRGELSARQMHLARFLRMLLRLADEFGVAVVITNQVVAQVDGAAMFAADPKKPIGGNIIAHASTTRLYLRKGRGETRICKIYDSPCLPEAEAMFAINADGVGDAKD
#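 Test system – preformed human Rad51 ssDNA filaments · Reagent – Donor/quencher-labelled 47-bp dsDNA substrate · Incubation – 37 °C 15-min filament assembly, 30-min compound preincubation, 15-min exchange · Signal – FRET fluorescence dequenching, excitation 485 nm, emission 520 nm · Read-out – percent inhibition from fluorescence, normalised to plate control and blank means · Benchmarks – plate control and blank wells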
# Tb hexokinase – T. brucei hexokinase 1 inhibition | recombinant TbHK1, G6PDH-coupled NADH A340 | inhibition, % at 10 µM | 220,000 tested, 0.11% active | AID 1430;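 active means inhibition of 50% or more in the single-dose primary screen; inactive means inhibition below 50%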
# MT stabilize HCS – stabilizes microtubules in HeLa cells. HeLa tubulin immunostaining HCS, 24 h; share of cells brighter than vehicle mean+2SD. 200,000 tested, 0.83% active. % tubulin-high responders, % at 10 µM;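 active means plate Z-score above 3 for both tubulin-high and condensed-nucleus cell shares, with cell loss under 80%, at 10 µM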;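 further: anti alpha tubulin signal scored within the nucleus-defined area of each cell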
# Dynein cargo inh – dynein cargo transport inhibition; 3617.4 mouse cells, GR-EGFP nuclear translocation imaging; test concentration mostly 20 µM; stimulated with dexamethasone, 1 µM; active compounds read low; z-score, hits read low; 220,000 tested, 0.47% active; AID 1381;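 active means plate z-score of nuclear minus cytoplasmic receptor signal below a set negative limit, without overly bright fluorescence or cell loss, cut at about -3.5 in these data, passing the limit was not always enough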;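 further: z-score of nuclear minus cytoplasmic ring GR-EGFP intensity difference per well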
#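 Buffer or medium: tet-free medium with charcoal-stripped serum / Also added: dexamethasone agonist, 1.0 µM final, for 30 min / Timing: induction 48 h, compound 1 h, agonist 30 min / Measured by: high-content fluorescence imaging after fixation / Read-out: nuclear-to-cytoplasmic GR-EGFP distribution per well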
# b-catenin transl – beta-catenin nuclear translocation modulation. HeLa beta-catenin nuclear translocation, immunofluorescence imaging. nuclear translocation activity, % at 5 µM. 190,000 tested, 0.3% active;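 active means nuclear translocation activity above 50% at 5 µM, with a well cell count of 50 or more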;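 further: per-cell ratio of nuclear to cytoplasmic median beta-catenin stain intensity; plate controls were DMSO negative control for no effect and GSK-3 inhibitor IX positive control for full effect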
#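 Test system: human HeLa cells, endogenous beta-catenin. Times: 24 h compound exposure, 37°C. Measured by: beta-catenin immunofluorescence imaging with DAPI.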
# The depositor's hits bear a star; · = not tested or not shown. In the library only some 1.5% were active in any assay of this set; here they are far more common.
SMILES,Rad51 HR inh,Tb hexokinase,MT stabilize HCS,Dynein cargo inh,b-catenin transl
CCOc1ccc(Br)cc1/C(C)=N\NC1=NCCN1,-3.4,-0.2,34.6*,-1.39,81.5*
Cc1ccc(-n2sc3ccccc3c2=O)cc1,-0.2,65.9*,3.9,-1.54,-1.4
COc1cc(C(=O)OCC(C)=O)ccc1OCc1c(C)noc1C,-3.1,9.4,31.1*,1.31,45.0
Cc1cc(C)cc(-c2nnc(SCc3ccc(C(=O)O)cc3)o2)c1,·,-5.5,4.3,2.19,0.1
Cc1[nH][nH]c(=O)c1C(c1c(C)[nH][nH]c1=O)c1cn(Cc2ccc(Cl)c(Cl)c2)c2ccccc12,-0.6,-7.7,5.6,-0.427,98.8*
Cc1cccc(C(=O)NC(=S)NNC(=O)COc2c(C)cccc2C)c1,·,7.9,7.1,2.45,1.0
O=C1/C(=C/C=C/c2ccccc2)Oc2c1ccc(O)c2CN1CCN(CCO)CC1,·,-25.4,·,-1.34,-0.2
O=C(COc1nsnc1N1CCOCC1)N/N=C/c1ccccc1O,·,-5.3,1.1,-1.15,·
COc1cc2c(cc1OC)CN(C(=O)/C=C/c1cccs1)CC2,27.6,-18.9,·,1.53,120.1*
CSc1ccc(/C=N/NC(=O)c2ccc(C)c(C)c2)cc1,·,-14.1,23.9*,-0.0254,1.1
Cc1cc(N2CCOCC2)nc(NCc2ccccc2)n1,-6.5,-1.1,0.7,-0.693,0.8
CCOC(=O)c1c(C)c(C(=O)Nc2ccc(N(C)C)cc2)c(C)n1CC,-26.1,-4.0,13.5*,-1.62,-4.3
O=C(NCc1ccc2c(c1)OCO2)c1ccc(CS(=O)(=O)Cc2cccc(Cl)c2)o1,-2.2,38.8,1.5,0.0303,2.4
CCOc1cccc(C2NC(=S)NC(C)=C2C(=O)Nc2ccccc2)c1 (stereo unspecified),-13.4,22.4,13.7*,-0.795,1.3
Cc1ccc(Cn2c(=O)sc3ccccc3c2=O)cc1,-2.6,0.8,1.2,-0.437,-5.3
Cc1nnc(NC(=O)c2ccc3c(c2)C(=O)N(CCC(C)C)C3=O)s1,-0.2,4.1,3.3,0.884,·
COc1ccccc1C1=NOC(COc2ccc3c(C)cc(=O)oc3c2)C1 (stereo unspecified),-6.6,-14.7,·,0.708,96.5*
COc1cccc(C2=CC(c3cccs3)n3nnnc3N2)c1 (stereo unspecified),-3.2,-13.8,33.4*,0.213,1.4
COc1ccc(/C=N/NC(=O)c2cccnc2)cc1CSc1ccccn1,·,-39.8,·,-0.354,64.9*
CCOc1cc(S(=O)(=O)NCc2ccc3c(c2)OCO3)c(C)cc1C,-2.8,4.8,1.5,0.123,·
CC(=O)N1N=C(c2cccc([N+](=O)[O-])c2)OC1c1cccc(Br)c1 (stereo unspecified),·,1.8,24.1*,-1.05,65.6*
Cc1cc(C(N)=O)c2ccccc2n1,-7.4,10.3,3.6,-0.0395,-4.0
COc1ccc(S(=O)(=O)N2CCCC(C(=O)NCCC(C)C)C2)cc1 (stereo unspecified),6.2,5.6,2.7,-0.353,3.0
Cc1scc(C(=O)NNC(=S)NCC2CCCO2)c1C (stereo unspecified),-0.5,2.9,3.4,2.3,·
FC(F)(F)c1nnc2ccc(N3CCCC3)nn12,56.7*,-17.1,1.2,2.29,·
SMILES,Rad51 HR inh,Tb hexokinase,MT stabilize HCS,Dynein cargo inh,b-catenin transl
COc1ccccc1NC(=S)NCCc1c[nH]c2ccccc12,14.5,-7.3,0.4,0.401,0.1
C=C(c1cccc2ccccc12)P(=O)(O)O,0.4,-2.4,2.8,-0.261,-0.2
CCOc1cc(C)c(Cl)cc1S(=O)(=O)NCc1ccc2c(c1)OCO2,2.4,-1.2,34.8*,-0.134,3.9
COC(=O)c1sccc1NC(=S)N1CCN(C)CC1,0.7,-9.5,3.9,1.21,-0.2
CSC1=NCCN1CCOc1ccccc1,0.2,5.4,2.3,-0.863,6.5
Cn1c(=O)c2c(nc(CN3CCC(C(N)=O)CC3)n2CCc2ccccc2)n(C)c1=O,-1.6,6.0,1.8,-0.935,113.7*
COc1ccc(N(C(=O)c2ccccc2C)S(=O)(=O)c2cccs2)cc1,-7.5,29.0,15.5*,0.348,98.7*
Cc1cc(N2CCN(S(=O)(=O)c3ccc4ccccc4c3)CC2)n2ncnc2n1,-7.4,-6.5,·,-0.0414,0.1
NS(=O)(=O)c1ccc(CNC(=S)NCc2ccc(Cl)cc2)cc1,0.3,9.4,11.1*,-3.15,1.1
